System: MS2 coat protein
Assay: apparent Kd, MS2 coat protein; higher = weaker binding; RNA-MaP array; FMN 200 µM where present
How it was run: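 In 100 mM Tris-HCl pH 7.5, 80 mM KCl, 4 mM MgCl2, BSA, DTT, yeast tRNA and Tween-20, SNAP-549-labelled MS2 coat protein was titrated from 0.7 or 1.5 nM, doubling to 3 µM, over designs transcribed by stalled E. coli RNA polymerase on Illumina sequencing-chip clusters. This was done first without ligand, then with ligand held constant. After green signal was normalised to red-channel RNA signal and control-cluster median Fmax, the apparent Kd was taken as the median of filtered per-cluster binding-curve fits.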

[1] = designed as: OFF switch for flavin mononucleotide, no ligand
[2] = ligand present: flavin mononucleotide, designed as: OFF switch for flavin mononucleotide
[3] = designed as: ON switch for flavin mononucleotide, no ligand
[4] = ligand present: flavin mononucleotide, designed as: ON switch for flavin mononucleotide

| Sequence | apparent Kd [1] [nM] | apparent Kd [2] [nM] | apparent Kd [3] [nM] | apparent Kd [4] [nM] |
| --- | --- | --- | --- | --- |
| AGCUAGGUAGGAUAUGCGUAAAUGUCGAAAGACGUAUUGGGACAUGAGGAUCACCCAUGUAGAAGGAUCUAGCA | 39.3 | 55.7 |  |  |
| ACUAAAGAAGGAUAUACUAACGAACCUCAAACAUAGAUAAAACAUGAGGAUCACCCAUGUAGAAGGUCUAGACU | 31.7 | 39.6 |  |  |
| GGUGAAGCAGGAUAUGUGCCAAUAUACAUGAGGAUCACCCAUGUCAUGUAGGAACUGCGUAUAGAAGGGCUUCACC | 37.6 | 63.5 |  |  |
| UAAUAAUAAUAAUAGCAGUUUACAUGAGGAUCACCCAUGUAUAAGGAUAUCGUCAGGAAUACUGACGAGAAGGUAUACAUCUGC | 20.3 | 33.6 |  |  |
| AGCAUGUAAGGAUAUGCAAGUGGUACGGAUAGUACCAUAAAGCAGAAGGUACAUGAGGAUCACCCAUGUGCUCC | 36.3 | 66.7 |  |  |
| GUCAGCUCGUGAGGAUAUACAACACUGCUUCGGCAGUGUAUUAAGAUCACAUGAGGAUCACCCAUGUAGAAGGCACGAGCUAAU | 15.9 | 267 |  |  |
| CCUAAGGACACAGGAUAUAGCGUGGUGGCCGGACUCCAACAGCGAGCGGCGCUAGAAGGGUGACCACAUGAGGAUCACCCAUGU |  |  | 709 | 370 |
| GGGUAACAUGAGGAUCACCCAUGUGAGGAUAUUCUAGGGAUGGAAGCUCGGCCGGCCAGGAGAAGGUACUAAAG | 44 | 48 |  |  |
| AAAACAUGAGGAUCACCCAUGUAAAGAUCAAUUAAAAUGAGUGAGGAUAUACUAAAUUAUUUAUAGUAGAAGGCACUGGGUACA |  |  | 25 | 26.3 |
| ACAUGAGGAUCACCCAUGUAUUACAUGGUUAAGUUUAUUAACAGAAGGCGAAAUUACCACUUGGUCGAGGAUAUGUAUUCUAUU | 40.3 | 40.7 |  |  |
| UAUUACCUAGGAUAUACAUGAGGAUCACCCAUGUCACGGGUCAACUUGUCCUACGCGUGUAGAAGGAGGGACCC | 21 | 21.4 |  |  |
| CAUUUACAUGAGGAUCACCCAUGUGAGGAUAUGGAAUGGUUCAUUGUCUGACCUCCUUCUAGAAGGCACAUCUC | 29.6 | 30.5 |  |  |
| UUUAUAAAUUAGAAGGCGAGAUAAAUUACAAUAGACAUGAGGAUCACCCAUGUGUACCCAUGUUUUGAGGAUAUAGUCAUAUAU |  |  | 1140 | 624 |
| UGAUAGGACAGAGGAUAUACAGAUAGGAUCUACUAUCAAACAUUCCUGACAUGAGGAUCACCCAUGUAGAAGGCUGUCCUAUCU | 21.9 | 72.8 |  |  |
| UCCACUGCUGAGAAGGGAUACGUGUGGUUCGCAUCAGGAUAUCGAUACAGUGCAGCAUGAGGACAUGAGGAUCACCCAUGUAUC |  |  | 43 | 16.5 |
| CAUACACAUGAGGAUCACCCAUGUGAGGAUAUGCGUACGUUGUCCGUAGGCGACGUGCGCAGAAGGCGCUUGGU | 57.1 | 68.6 |  |  |
| AGCUACGUUUCGUAGCAGUGUCAUCGAGAAGGCUCAUAUACAUGAGGAUCACCCAUGUUUUCAUGGGAGGAUAUCGAUGAUACA |  |  | 108 | 8.76 |
| AGUGGGCUAGGAUAUCGAUGAACUCACAUGAGGAUCACCCAUGUGUCUUUGGUGGGCGCACGAGAAGGAGUAAGAU | 40.4 | 43.3 |  |  |
| ACAGGCUUCGAGAAGGACAUGAGGAUCACCCAUGUGCGUGUGAAGCAGCCGUGAGGCUGCAUCAUGUAGGAUAUCGGAGUCUGU | 63.8 | 374 |  |  |
| GUUGGGUGUCAUGUCGCACAUGAGGAUCACCCAUGUAGGAGGUAGGAUAUCCACGAGAAACAAGAGGAGAAGGGCCAUUAGCGU | 23.5 | 29.2 |  |  |
| UGUAUAUAGGCAGGAUAUACAUGAAUAUAUAUGAUGUAGUAUGAUGUAACAUGAGGAUCACCCAUGUAGAAGGGCCAGUGUAUA | 73.8 | 144 |  |  |
| AUUAUAUAGAUAGGAUAUUGAUUAUUAUUUUAACAUGAGGAUCACCCAUGUAGCCUUAUGUAUAACAAGAAGGAUCAUUUAUUA | 161 | 181 |  |  |
| GGGCUCGGUGUGAGGAUAUUGGGUCUGAAAGGGCUCGAGAAGGCACAUGAGGAUCACCCAUGUAAGCUGGGUCU | 42.7 | 37.3 |  |  |
| UUUUUGUCAGGAUAUGAGUAGUAGUACUAUUGUUUUAUUAUUUAGAAGGGACAUGAGGAUCACCCAUGUUUCUC | 14.9 | 15.9 |  |  |

| Sequence | apparent Kd [1] [nM] | apparent Kd [2] [nM] | apparent Kd [3] [nM] | apparent Kd [4] [nM] |
| --- | --- | --- | --- | --- |
| UUGAGGUAAGGAUAUAUUAGGAGCGAAGUUACUUGUUUUUUAUAGAAGGUACAUGAGGAUCACCCAUGUGAAUA | 27.7 | 23.4 |  |  |
| UUUAUGUAAGGAUAUGCGGGCGGGCGUGAAAAUGUUUGUUUGUAGAAGGUACAUGAGGAUCACCCAUGUAGUGG | 145 | 201 |  |  |
| AGUGUCAUCGAGAAGGACACGGACAUGAGGAUCACCCAUGUUCCAUGUUGUAGGAUAUCGAUGAUACAGCUACGUUUCGUAGCA |  |  | 5.01 | 4.5 |
| GGGUGACAUGAGGAUCACCCAUGUCAGGAUAUGGGCCCGGGUUUGAAAGGGCCCGGGCCCAGAAGGGACUGCCC | 55.3 | 127 |  |  |
| UCAGGUCGGGAAGGAUAUCGGCCGCGAAGAGCUCGAGAAGGUCCCGACAUGAGGAUCACCCAUGUUGAAGGGUCCUAACGUGCC | 158 | 93.4 |  |  |
| AACUCACAUGAGGAUCACCCAUGUGAGGAUAUAUAAAUAUAUAUGUUAUUGUAUGUUUGUAGAAGGCGCGUGAU | 38.6 | 43.1 |  |  |
| AUUAAACAUGAGGAUCACCCAUGUGAGGAUAUGCAAAAAAAAUUAUAUUAAAAAAAAAGCAGAAGGCACAUAUA | 54.7 | 94.6 |  |  |
| AAAAUACAUGAGGAUCACCCAUGUUAGGAUAUGCAAAGCCCAGUUAGCUUUUGGGUAGGUAGAAGGGACGGGUA | 23.4 | 20.2 |  |  |
| UUAUACGGUGAGGAUAUCUUCACUAAAGUGUGAAGAGAAGGCGCUACAUGAGGAUCACCCAUGUCUAUGGGCAG | 556 | 755 |  |  |
| GUAGCAUACGGAGGAUAUUCAUUAAAACAUGAGGAUCACCCAUGUAAAUUGGGAGAAGGCCGUAUGCUACAAGAGCGAAAGCUC |  |  | 18.3 | 5.48 |
| GAAAAACAUGAGGAUCACCCAUGUGUAAACAAGGGAGGAUAUACAAAGACGUAAGUCAAAGUAGAAGGCCUAAAAG |  |  | 25 | 9.6 |
| AAUUAACAUGAGGAUCACCCAUGUGAGGAUAUGGUAUUAUUUGGACAGUUAUGAUAUACCAGAAGGCACAUAUA | 63.4 | 108 |  |  |
| AAAGAGACAGGAUAUACAUGGGUGAUAAAAAUCAUGUAAAAACAUGAGGAUCACCCAUGUAGAAGGGUCUCAAA | 26.9 | 22.8 |  |  |
| GAUCCACAUGAGGAUCACCCAUGUGAGGAUAUGAUACUAUGUACUUCGGUACAUAGUAUCAGAAGGCACGGGUC | 84.1 | 206 |  |  |
| UUACUAUCACAGAAGGGUAGAUAGUAUAUAGAUGCAGGAUAUGUGACAUGAGGAUCACCCAUGUUUCACCGACAUGAGGAUCAC | 60.4 | 66.2 |  |  |
| AAUUAGGUCACAGGAUAUACAACAUCCAUAGCUGUAGAAGGGUGUCAAAAUAAUAUCUGACAUGAGGAUCACCCAUGUUUCCAC |  |  | 15.8 | 12.7 |
| GUAUAUAUAUAAGGAUAUAAGUCUAGGACAUGAGGAUCACCCAUGUGUGUCUUAGAAGGUAUAUAUGUAAUACUGUUACAGUAA |  |  | 64.8 | 14.2 |
| ACAGUUCUGCAAGGAUAUCGUCCUAGUUUGUUUCGAGAAGGUGCUUUAGUUUAUUCCUUUUGUUUACAUGAGGAUCACCCAUGU | 23.6 | 16.9 |  |  |
| AAAUGCCUGUCGAUGCUCGACAUGAGGAUCACCCAUGUACAGCAGGAUAUGCGGAACUAACUCGUGCAGAAGGGCUGUACCUAA | 102 | 144 |  |  |
| AAUUGGAUGCAGAAGGCAUGGACGACUCGUCACAUUAACAUGAGGAUCACCCAUGUAAAAUAACAUGAGGAUAUGCAUCCUAAA |  |  | 9.81 | 6.15 |
| CCGCCAUGAGGAUAUCCAUCUGGAUCAGACUAGAUCCUGAUGGAGAAGGGACAUGAGGAUCACCCAUGUUGCGG | 62.8 | 55.1 |  |  |
| GUUAAUUAGUGAGGAUAUACAGUAUUUAAUACUGUAGAAGGCACAAUCCUCAAGACAUGAGGAUCACCCAUGUGAUAAUAAGAU | 54.4 | 203 |  |  |
| UUAAAUCAUGUAGGAUAUGCAUGGCGAAGCUACGCAGAAGGACAUGAGGAUCACCCAUGUGCUAGCGACAGAGUACUGUUGCAA | 62.7 | 363 |  |  |
| GGAUAGGACAGAGGAUAUGCGUGCUAGAGAUACUAGCAAAAUUUCCUCACAUGAGGAUCACCCAUGUAGAAGGCUGUCCUAUCG | 7.75 | 66.2 |  |  |

Source: the EternaBench riboswitch data
